Compound activity (PubChem)
CSC inhib = cancer stem cell viability inhibitors, primary screen, luminescence; hit rate 1.1% among 300,000; cancer stem cell-like cells viability; AID 2717, 2010; inhibition, % at 7.5 µM; in the data active = inhibition above about 75%; inconclusive = no clear call, values can overlap the other calls; tested in HMLE shEcad cells
SKKanGAS inh = S. pyogenes SKKanGAS growth inhibitors in kanamycin, primary screen, streptokinase expression inhibitor project, SKKanGAS strain, BacTiter-Glo luminescence; 6 h; inhibition, % at 7.5 µM; hit rate 1.3% among 300,000;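 active = mean replicate score, as percent of positive control median, at least 50; inconclusive = mean below 50 but one replicate at or above 50; inactive = mean and every replicate below 50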;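 also: strain carries kanamycin resistance gene driven by streptokinase promoter and grows in 40 µg/ml kanamycin; loss of luminescence reflects streptokinase promoter inhibition or plain growth inhibition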
aSyn 5UTR inh = MLPCN primary screen, SNCA 5' untranslated region; AID 1813, 2009; inhibition, % (tested at 7.5 µM); alpha-synuclein 5'UTR reporter, inhibitor activity; hit rate 0.82% among 300,000; in the data active = inhibition above about 60%; inconclusive = no clear call, values can overlap the other calls;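 also: H4 neuroglioblastoma cells stably carrying SNCA 5'UTR luciferase fusion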
Mdm2 MdmX PPI = inhibitors of human Mdm2-MdmX association, primary screen, cell-based, luminescence, split luciferase, SaOS-2, uHTS. SaOS-2 split-luciferase Mdm2/MdmX complementation. hit rate 3% among 330,000. AID 485346, 2010. inhibition, % at 8 µM;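 active = inhibition of at least 50% at 8 µM in the primary screen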
Target sequence (O15151 whole entry, looked up): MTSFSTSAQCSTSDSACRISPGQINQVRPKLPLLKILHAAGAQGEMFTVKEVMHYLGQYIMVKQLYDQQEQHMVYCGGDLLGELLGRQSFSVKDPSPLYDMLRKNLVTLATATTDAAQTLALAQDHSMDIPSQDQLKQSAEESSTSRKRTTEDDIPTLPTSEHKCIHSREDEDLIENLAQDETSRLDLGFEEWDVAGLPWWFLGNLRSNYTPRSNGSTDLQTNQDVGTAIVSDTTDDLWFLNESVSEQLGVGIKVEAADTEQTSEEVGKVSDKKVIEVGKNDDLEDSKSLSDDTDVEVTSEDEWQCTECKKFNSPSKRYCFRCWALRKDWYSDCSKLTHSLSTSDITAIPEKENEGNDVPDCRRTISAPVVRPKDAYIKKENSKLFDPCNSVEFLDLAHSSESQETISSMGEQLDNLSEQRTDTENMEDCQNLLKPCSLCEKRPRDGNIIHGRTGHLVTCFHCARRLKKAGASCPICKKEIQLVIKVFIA
Target sequence (Q00987 whole entry, looked up): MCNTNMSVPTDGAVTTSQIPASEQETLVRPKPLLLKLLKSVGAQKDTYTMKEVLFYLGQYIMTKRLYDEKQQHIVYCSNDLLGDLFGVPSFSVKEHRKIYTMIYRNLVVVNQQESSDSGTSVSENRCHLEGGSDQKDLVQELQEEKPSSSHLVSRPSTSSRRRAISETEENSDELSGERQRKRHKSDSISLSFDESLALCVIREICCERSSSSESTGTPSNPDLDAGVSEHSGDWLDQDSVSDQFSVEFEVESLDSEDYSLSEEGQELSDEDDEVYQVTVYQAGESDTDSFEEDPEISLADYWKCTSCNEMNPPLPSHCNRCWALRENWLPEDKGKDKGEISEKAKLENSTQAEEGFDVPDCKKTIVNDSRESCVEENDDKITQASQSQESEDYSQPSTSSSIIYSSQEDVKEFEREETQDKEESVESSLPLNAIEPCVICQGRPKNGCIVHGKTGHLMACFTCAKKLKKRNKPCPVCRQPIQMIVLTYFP
T cruzi inh = inhibitors of intracellular T. cruzi growth, primary screen, luminescence, NIH3T3 host cells; hit rate 1.4% among 300,000; inhibition, % (test concentration not listed); T. cruzi beta-gal in NIH3T3, 90 h;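 active = mean inhibition across valid replicates above about 55%, limit read from the data; inconclusive = mean below that limit but half or more replicates reach it; inactive = mean below it, under half of replicates reach it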;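 also: signal also drops with host cell toxicity which is not excluded here; higher percent means less beta-gal luminescence so fewer parasites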
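Read-out: Parasite load inhibition, % | Test system: Mouse NIH/3T3 fibroblasts infected with β-gal-expressing T. cruzi Tulahuen C4 | Amount: 5,000 cells/well | Medium: DMEM, 2% fetal bovine serum | Signal: GalScreen β-gal luminescence, detergent lysis, 60 min | Timing: 3 h attach, ≥90 h co-culture | Also added: Tulahuen C4 trypomastigotes, 5000/well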
A number is an active result; - = inactive; ? = inconclusive; . = no result given. This is a sample that favours compounds with a hit; in the whole collection about 5.4% have one here.

SMILES	CSC inhib	SKKanGAS inh	aSyn 5UTR inh	Mdm2 MdmX PPI	T cruzi inh
CCOc1cc(/C=N/O)cc(Br)c1OCc1ccc(Cl)cc1	117	-	-	-	-
CN1CCN(C(c2cccnc2)c2ccc3cccnc3c2O)CC1 (configuration not stated)	-	-	-	-	-
Cn1nc(C(F)(F)F)c(/C=N/OC(=O)c2ccccc2)c1Cl	-	-	-	-	-
COc1ccc(/C=N/N=C/c2ccc(OC)cc2)cc1	-	-	-	-	-
NC(=O)C1CCN(c2ncnc3c2c(-c2ccccc2)cn3-c2ccccc2)CC1	-	-	-	-	-
COc1ccc(N2CC(C(=O)N/N=C/c3cc([N+](=O)[O-])ccc3O)CC2=O)cc1 (configuration not stated)	-	68	-	-	-
CC1CCN(C(=O)COC(=O)CSc2ccc(C(N)=O)cc2[N+](=O)[O-])CC1	-	-	-	-	-
COc1cc(/C=N/Nc2ccc(F)cc2F)cc(OC)c1O	95	-	-	-	-
O=C(O)c1cc(-c2ccc(-c3c(-c4ccc5c(c4)OCO5)noc3-c3ccsc3)cc2)nc2ccccc12	-	94	-	.	-
CCCC(=O)NC(c1ccc(N(C)C)cc1)c1c(O)ccc2ccccc12 (configuration not stated)	-	-	-	-	-
CC(=O)Oc1ccc2oc(/C=C/N(C)C)c([N+](=O)[O-])c2c1	-	-	-	-	-
CCN(CC)S(=O)(=O)c1ccc(-c2nnco2)cc1	-	-	-	-	-
CSc1cccc(NC(=O)c2nnn(CC(=O)Nc3cc(C)cc(C)c3)c2N)c1	-	-	-	-	-
O=C(CCN1C(=O)/C(=C/c2ccccc2Cl)SC1=S)NNC(=O)c1ccccc1O	-	60	-	-	-
CCN(CC)CCn1c(NC(=O)c2ccc(C(F)(F)F)cc2)nc2ccccc21	-	-	-	-	62.0
Cc1ccc(C)c(-c2csc(N)c2C(=O)OC(C)C)c1	?	53	-	-	-
CCCc1ccc(-c2cc(C(=O)NN3CCOCC3)c3ccccc3n2)cc1	-	-	-	-	-
COc1ccc(NC(=O)CSc2ccc(-c3ccccn3)nn2)cc1OC	-	-	-	-	-
N#Cc1ncc(-c2ccc3c(c2)OCCOCCOCCOCCO3)nc1C#N	-	-	-	-	-
CSc1ccccc1C(=O)N(C)C(c1ccccc1)c1ccccc1	-	-	-	-	-
CCc1ccc(-c2cc(C(=O)Nn3cnnc3)c3ccccc3n2)cc1	-	-	74	-	-
COc1ccc2c(c1)C=C(CN1CCN(C3CCCC3)C(CCO)C1)CO2 (configuration not stated)	-	-	-	-	58.1
CCOC(=O)c1c(C)[nH]c(C)c1C(=O)COC(=O)/C=C/c1cccc(F)c1	-	-	-	.	-
Cc1ccc(C(=O)c2c3ccc([N+](=O)[O-])cc3[n+]([O-])n2CCCN)cc1	-	-	63.3	-	-
COc1cccc(/C=C2\SC(=S)N(CCCC(=O)Nc3ccc(C(=O)O)cc3)C2=O)c1	-	-	-	-	-
SMILES	CSC inhib	SKKanGAS inh	aSyn 5UTR inh	Mdm2 MdmX PPI	T cruzi inh
COc1ccc(CN(C)C(=O)Cc2c[nH]c3ccccc23)cc1	-	-	-	-	-
CC(C)C1C(c2ccccc2)N(C)C(c2ccccc2)CC1(O)c1ccccc1 (configuration not stated)	130.8	88.3	-	-	58.0
O=C(NC(=S)Nc1ccc(Cl)c(C(=O)O)c1)c1cccc(COc2ccccc2)c1	-	56	-	-	-
C[C@@]12CCC=C[C@H]1[C@H](c1ccc3ccccc3c1)N(Cc1ccccc1)C2=O	86	69	-	-	-
NC1CCN(c2c(F)cc3c(=O)c(C(=O)O)cn(C4CC4)c3c2Cl)C1 (configuration not stated)	-	74	-	-	-
CCc1ccccc1NC(=O)CN(C)C(=O)Cn1ncc(Cl)c(Cl)c1=O	-	-	-	.	-
CN(C)c1ccc(C(=O)C(=O)c2ccccc2)cc1	-	-	-	-	-
CCOc1ccc(C(=O)NC(=S)Nc2ccccc2N2CCC(C)CC2)cc1[N+](=O)[O-]	-	-	-	-	55
CN(Cc1ccccc1)CC(O)COc1ccc(CNCCc2ccncc2)cc1 (configuration not stated)	-	-	-	-	66
COc1c(Br)cc([N+](=O)[O-])c(OC)c1C(=O)NC(=O)Nc1c(Cl)cccc1Cl	-	-	.	-	.
O=C(NCC(c1cccnc1)N1CCN(c2ccc(F)cc2)CC1)c1ccc(F)cc1 (configuration not stated)	-	-	-	-	60
CCOc1ccc2nc(NC(=O)C3CCN(c4cnccn4)CC3)sc2c1	-	-	-	-	61
COc1cccc(Cn2nnc(C(=O)Nc3cc(Cl)ccc3OC)c2N)c1	79.5	-	-	-	-
O=C(NCCCO)C(=O)Nc1ccc2c(c1)N(S(=O)(=O)c1cccs1)CCC2	.	-	-	-	-
Oc1c(Cl)cc(Cl)cc1C=Nc1cc(C(F)(F)F)ccc1N1CCc2ccccc2C1	-	87.5	-	-	-
Cc1ccc(Cn2ncc3c(N4CCN(c5ccccc5C)CC4)ncnc32)cc1	-	-	-	-	59
Cc1c(N/N=C(\C#N)C(=O)c2ccccc2)c(=O)n(-c2ccccc2)n1C	.	65	-	.	-
COc1ccc(C2CC(=O)N(CC(=O)NCC3CCCO3)c3ccccc3S2)cc1OC (configuration not stated)	-	-	-	-	-
C[C@H](CO)N1C[C@H](C)[C@H](CN(C)S(=O)(=O)c2cn(C)cn2)Oc2ccc(NC(=O)Nc3ccc(C(F)(F)F)cc3)cc2CC1=O	-	.	.	-	.
COc1ccc(CCNC(=O)[C@H](C)N2C(=O)N3CCc4c([nH]c5ccccc45)[C@@]3(C)C2=O)cc1	-	-	-	-	62
CCN(CC)CCn1c(=N)n(CC(O)COc2cccc(C)c2)c2ccccc21 (configuration not stated)	-	-	-	-	-
Cc1ccc(-c2nnn(CC(=O)N(c3ccc(F)cc3)C(C(=O)NC3CCCC3)c3ccncc3)n2)o1 (configuration not stated)	-	-	-	-	-
COc1ccc(N(CCCN2C(=O)c3cccc4cccc(c34)C2=O)C(=O)c2ccncc2)cc1	-	-	-	-	55.4
CCCOC(=O)c1ccc(Oc2c(-c3ccc(OC)cc3O)n[nH]c2C)cc1	132	61	-	-	-
Cc1ccc(NC(=O)CN(C)Cc2nc3c(Br)cc(Br)cc3c(=O)[nH]2)cc1	.	60	-	-	-
SMILES	CSC inhib	SKKanGAS inh	aSyn 5UTR inh	Mdm2 MdmX PPI	T cruzi inh
Cc1ccc(F)c(NC(=O)c2ccc(Cn3cc(Cl)cn3)cc2)c1	-	-	-	-	-
COc1ccc(N=N/C(=C\O)C(=O)c2cccs2)cc1	88	-	-	-	-
COc1cccc(CNC(=O)CCCn2c(=S)[nH]c3cc4c(cc3c2=O)OCO4)c1	-	-	-	-	-
CCc1cccc(CN2CCC(CNC(=O)Nc3ccc(Cl)cc3)CC2)c1	-	-	-	-	57
Nc1nc2ccccc2n1CCOc1ccc(Br)cc1	-	-	-	-	-
CC(=O)c1ccc(N(CC(=O)NC2CCCCC2)C(=O)CNC(=O)c2cccs2)cc1	.	-	-	-	-
